Compounds with a hit are over-represented: about 3.9% of the library has one in this group of screens.
STAT1 act = increases IFN-gamma driven STAT1 reporter signal | NIH 3T3 STAT1-luciferase reporter, luminescence; 100% = IFN-gamma alone, no compound | AID 932 | actives 2.6% (n = 200,000) | activation (% of control), % at 5.5 µM;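 active means activation above the screen-wide mean activation plus 3 SD, cut at about 130% in these data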
STAT3 activator = increases IL-6 driven STAT3 reporter signal | U3A cells, IL-6 STAT3-luciferase reporter, luminescence; 100% = signal with IL-6 EC80 alone | actives 0.91% (n = 190,000) | AID 871 | activation (% of control), % at 5.6 µM;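 active means activation above the screen-wide mean of compound activation plus 3 SD, cut at about 130% in these data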
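Material: STAT3-luciferase reporter U3A cells; Probe or stimulus: IL-6 (33 ng/mL); Incubation: compound pre-incubation 1 h before IL-6, then 6 h stimulation at 37 °C; Technique: luminescence from STAT3-driven luciferase reporter; Evaluation: % activation versus median of IL-6-stimulated wells; Controls: IL-6-only high control.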
APP 5'UTR act = APP 5'UTR luciferase reporter activation. SH-SY5Y APP 5'UTR luciferase reporter, luminescence; zero percent = DMSO vehicle wells. activation, % at 2 µM. actives 1% (n = 190,000). AID 1276;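 active means activation above a set limit, based on mean plus 3 SD of controls, cut at about 140% in these data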
NF-kB neuron act = raises NF-kB expression in human neuronal cells; NF-kB reporter expression; hits give high values; fold change at 12.5 µM; actives 1.6% (n = 190,000); AID 1239; in the data active means fold change above about 3.3
Pf gamet viab = kills late stage P. falciparum gametocytes. P. falciparum stage V gametocytes, ATP luminescence, 24 h. inhibition, % at 10.9 µM. actives 0.065% (n = 150,000). AID 743093;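 active means inhibition above the mean plus 3 SD of compounds within the control limits, set per campaign, cut at about 38% in these data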
STAT1 inh = inhibitors of IFN-gamma induced STAT1 signaling. actives 0.35% (n = 200,000). inhibition, % at 5.5 µM. AID 920. NIH 3T3 STAT1-luciferase reporter, luminescence;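 active means inhibition above a set limit, the mean inhibition across all tested compounds plus 3 SD, cut at about 34% in these data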
Numbers stand for hits.

What do the screens show for `Cc1cc(NC(=O)Nc2ccc(Cl)cc2)no1`?
Pf gamet viab: inactive

How did COc1ccc(C(=O)Nn2c(SCC(=O)N3CCC(C)CC3)nc3ccccc3c2=O)cc1 do in these assays?
STAT1 act: inactive; STAT3 activator: inactive; APP 5'UTR act: inactive; NF-kB neuron act: inactive; Pf gamet viab: inactive; STAT1 inh: 63.9

How did CCOC(=O)C1=C(C)NC(C)=C(C(=O)OCC)C1c1ccc(O)cc1 do in these assays?
STAT1 act: inactive; STAT3 activator: inactive; APP 5'UTR act: inactive; NF-kB neuron act: inactive; Pf gamet viab: inactive; STAT1 inh: inactive

How did Cc1ccc(C(=O)NC2=NCCS2)cc1 do in these assays?
Pf gamet viab: inactive

What do the screens show for `N#Cc1c(-c2ccccc2)ccnc1Oc1ccccc1`?
STAT1 act: inactive; STAT3 activator: inactive; APP 5'UTR act: inactive; NF-kB neuron act: inactive; Pf gamet viab: inactive; STAT1 inh: inactive

Results for O=C(NCc1cccs1)c1cc(-c2ccccc2)nc2ccccc12 ?
STAT1 act: inactive; STAT3 activator: inactive; APP 5'UTR act: inactive; NF-kB neuron act: inactive; Pf gamet viab: inactive; STAT1 inh: inactive

What do the screens show for `CN(C(=O)c1ccco1)c1nc2c(s1)CCCC2`?
STAT1 act: 130.1; STAT3 activator: inactive; APP 5'UTR act: 162.5; NF-kB neuron act: 4.06; STAT1 inh: inactive

Results for CC(=O)c1cnc(Nc2ccc(C)cc2)s1 ?
STAT1 act: 137.1; STAT3 activator: inactive; APP 5'UTR act: inactive; NF-kB neuron act: inactive; Pf gamet viab: inactive; STAT1 inh: inactive

What do the screens show for `CCN1CCN(c2c(C=O)c(Cl)nc3ccc(OC)cc23)CC1`?
Pf gamet viab: inactive

How did O=C(Nc1ccccc1)Nc1ncc([N+](=O)[O-])s1 do in these assays?
STAT1 act: inactive; STAT3 activator: inactive; APP 5'UTR act: inactive; NF-kB neuron act: 4.09; STAT1 inh: inactive

What do the screens show for `O=C(Nc1ccc(F)cc1)c1cnc(-c2ccccc2)nc1-c1ccccc1`?
STAT1 act: 133; STAT3 activator: inactive; APP 5'UTR act: inactive; NF-kB neuron act: inactive; STAT1 inh: inactive

How did O=C(N/N=C/c1c[nH]c2ccccc12)c1ccn(Cc2ccc(Cl)cc2)n1 do in these assays?
STAT1 act: inactive; STAT3 activator: 135; APP 5'UTR act: inactive; NF-kB neuron act: inactive; Pf gamet viab: inactive; STAT1 inh: inactive

How did Cc1ccc(-c2nc3ccccc3s2)cc1NC(=S)NC(=O)c1ccccc1 do in these assays?
STAT1 act: inactive; STAT3 activator: inactive; APP 5'UTR act: 178; NF-kB neuron act: 6.8; STAT1 inh: inactive

What do the screens show for `COc1ccc(N2C(=O)C(F)(F)C2c2ccc(C)cc2)cc1OC` (stereo not given)?
STAT1 act: inactive; STAT3 activator: inactive; APP 5'UTR act: inactive; NF-kB neuron act: inactive; STAT1 inh: inactive

Results for CCOC(=O)c1cc(C(=O)c2ccccc2O)cn2c(=O)c3c(C)c(C)sc3nc12 ?
STAT1 act: inactive; STAT3 activator: inactive; APP 5'UTR act: inactive; NF-kB neuron act: inactive; STAT1 inh: inactive

Results for Clc1ccc(/C=C/c2nc3ccccc3[nH]2)c(Cl)c1 ?
STAT1 act: inactive; STAT3 activator: inactive; APP 5'UTR act: 221.0; NF-kB neuron act: inactive; Pf gamet viab: inactive; STAT1 inh: 68.2

What do the screens show for `O=C(Nc1ccc2oc(-c3cccc4ccccc34)nc2c1)c1ncn[nH]1`?
STAT1 act: inactive; STAT3 activator: inactive; APP 5'UTR act: inactive; NF-kB neuron act: inactive; Pf gamet viab: inactive; STAT1 inh: inactive

How did COc1ccc2nc(SCC(=O)c3ccco3)[nH]c2c1 do in these assays?
STAT1 act: 130.3; STAT3 activator: inactive; APP 5'UTR act: inactive; NF-kB neuron act: inactive; Pf gamet viab: inactive; STAT1 inh: inactive

Results for O=C(C1CCCCC1)N1CCc2ccccc21 ?
STAT1 act: inactive; STAT3 activator: inactive; APP 5'UTR act: inactive; NF-kB neuron act: inactive; Pf gamet viab: inactive; STAT1 inh: inactive

Results for CC1=CC(C)(C)N2C(=O)C3(C(C#N)=C(N)Oc4cc(O)ccc43)c3cccc1c32 (stereo not given) ?
STAT1 act: 130.7; STAT3 activator: inactive; APP 5'UTR act: inactive; NF-kB neuron act: inactive; STAT1 inh: inactive

How did O=C(CCSc1ccccc1)N1CCCC1 do in these assays?
STAT1 act: 134.3; STAT3 activator: inactive; APP 5'UTR act: inactive; NF-kB neuron act: inactive; STAT1 inh: inactive

What do the screens show for `Cc1ccc(N2C(=O)CCC2=O)c(C)c1`?
Pf gamet viab: inactive

Results for Oc1ccccc1-c1cc(-c2ccccc2)n[nH]1 ?
Pf gamet viab: inactive

How did COc1ccc(C(=O)Nc2nc3cc4c(cc3s2)OCO4)c(OC)c1 do in these assays?
Pf gamet viab: inactive

What do the screens show for `CC(C)(C)OC(=O)N1CCC(CC2CC(c3cccc(Br)c3)=NO2)(C(=O)O)CC1` (stereo not given)?
Pf gamet viab: inactive

What do the screens show for `O=C(CC12CC3CC(CC(C3)C1)C2)NC1CC1`?
Pf gamet viab: inactive

Results for O=C(CC1CCCC1)Nc1nc2ccccc2[nH]1 ?
STAT1 act: 144.0; STAT3 activator: inactive; APP 5'UTR act: inactive; NF-kB neuron act: inactive; Pf gamet viab: inactive; STAT1 inh: inactive

How did Cc1cccc(OCCNC(=O)CCc2ccccc2)c1 do in these assays?
Pf gamet viab: inactive

What do the screens show for `C=CCSc1nc2ccccc2n1C(=O)/C=C/c1ccc(OC)c(OC)c1`?
STAT1 act: inactive; STAT3 activator: inactive; APP 5'UTR act: inactive; NF-kB neuron act: inactive; STAT1 inh: inactive

What do the screens show for `COc1ccc(C(=O)/C=C/c2cn(CC(O)CN3CCOCC3)c3ccccc23)cc1` (stereo not given)?
STAT1 act: inactive; STAT3 activator: inactive; APP 5'UTR act: inactive; NF-kB neuron act: inactive; STAT1 inh: inactive

How did Cc1cc(C)cc(N(CC(=O)Nc2ccc(-c3nc4ccc(C)cc4s3)cc2)S(C)(=O)=O)c1 do in these assays?
STAT1 act: 142; STAT3 activator: inactive; APP 5'UTR act: inactive; NF-kB neuron act: inactive; Pf gamet viab: inactive; STAT1 inh: inactive

How did O=C(O)c1ccc(NC(=S)NC(=O)c2cncc(Br)c2)cc1 do in these assays?
Pf gamet viab: inactive

Results for CC(=O)Oc1ccc(/C(C)=N/N2CCN(Cc3ccc(C)cc3)CC2)cc1 ?
Pf gamet viab: inactive

Screens deposited in PubChem BioAssay by several laboratories.
